Experimental data collected from several papers.
Protocols differ between the studies behind these lines.

C[C@@H]1CC[C@@H]([C@](C)(O)CNCc2cccc3ccccc23)[C@H](OCc2ccccc2)C1  inhibition (MDA-MB-231; cell growth or viability, MTT; 30 µM, 72 h): 61%
Cc1c(Cc2ccccc2)c(=O)oc2c(C)c(OCC(=O)NN=Cc3ccccc3)ccc12  viability (MDA-MB-231; cell growth or viability, MTT; 62.5 µg/mL): 17.6%
C=CCO/N=c1\cc2n(-c3ccc(Cl)cc3)c3ccccc3nc-2cc1Nc1ccc(Cl)cc1  MIC (Neisseria gonorrhoeae; microbial growth; ATCC49226): 15 µM
Cc1c(Cc2ccccc2)c(=O)oc2c(C)c(OCC(=O)NN=Cc3ccc([N+](=O)[O-])cc3)ccc12  viability (MDA-MB-231; cell growth or viability, MTT; 500 µg/mL): 14.4%
COc1ccc(COC[C@@](O)(CNCc2ccccc2)[C@@H]2CC[C@@H](C)C[C@H]2OCc2ccc(OC)cc2)cc1  inhibition (MDA-MB-231; cell growth or viability, MTT; 10 µM, 72 h): 99.5%
C[C@H](NC(=O)CO/N=c1\cc2n(-c3ccc(Cl)cc3)c3ccccc3nc-2cc1Nc1ccc(Cl)cc1)C(=O)OC(C)(C)C  MIC (Neisseria gonorrhoeae; microbial growth; ATCC49226): 3.75 µM
C[C@@H]1[C@H](O)[C@@H](C)/C=C/C=C/C=C/C=C/C=C/C=C/C=C/[C@H](O[C@@H]2O[C@H](C)[C@@H](O)[C@H](N)[C@@H]2O)C[C@@H]2O[C@](O)(C[C@@H](O)C[C@@H](O)[C@H](O)CC[C@@H](O)C[C@@H](O)CC(=O)O[C@H]1C)C[C@H](O)[C@H]2C(=O)O  MIC (Lodderomyces parapsilosis; microbial growth, broth dilution; ATCC22019; 24 h): 2 µg/mL
COc1ccc(CNC[C@](O)(COCc2ccc(F)cc2)[C@@H]2CC[C@@H](C)C[C@H]2OCc2ccc(F)cc2)cc1  inhibition (MDA-MB-231; cell growth or viability, MTT; 30 µM, 72 h): 99.4%
COC1=CC(=O)c2ccccc2C1=O  MIC (Lodderomyces parapsilosis; microbial growth, broth dilution; ATCC22019; 24 h): 6.25 µg/mL
C[C@@H]1CC[C@@H]([C@](O)(CNCc2cccc3ccccc23)COCc2ccccc2)[C@H](OCc2ccccc2)C1  inhibition (MDA-MB-231; cell growth or viability, MTT; 30 µM, 72 h): 98%
Cc1c(Cc2ccccc2)c(=O)oc2c(C)c(OCC(=O)NN=Cc3ccc(Cl)cc3)ccc12  viability (MDA-MB-231; cell growth or viability, MTT; 250 µg/mL): 21.2%
O/N=c1\cc2n(-c3ccc(Cl)cc3)c3ccccc3nc-2cc1Nc1ccc(Cl)cc1  MIC (Neisseria gonorrhoeae; microbial growth; ATCC49226): 0.03 µM
CCc1c(C)c2ccc(OCC=Cc3ccccc3)c(C)c2oc1=O  viability (MDA-MB-231; cell growth or viability, MTT; 500 µg/mL): 13%
O=C(CO/N=c1\cc2n(-c3ccc(Cl)cc3)c3ccccc3nc-2cc1Nc1ccc(Cl)cc1)NCc1ccc2c(c1)CCO2  MIC (Neisseria gonorrhoeae; microbial growth; ATCC49226): 15 µM
C[C@@H]1CC[C@@H]([C@](O)(CNCc2ccc(F)cc2)COCc2ccc(F)cc2)[C@H](OCc2ccc(F)cc2)C1  inhibition (MDA-MB-231; cell growth or viability, MTT; 10 µM, 72 h): 88.9%
